# Source: PubChem BioAssay (several laboratories)
# STAT3 activator: activators of IL-6 induced STAT3 signaling; U3A cells, IL-6 STAT3-luciferase reporter, luminescence; 100% = signal with IL-6 EC80 alone; AID 871; hit rate 0.91% among 190,000; activation (% of control), % at 5.6 µM;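 active means activation above the screen-wide mean of compound activation plus 3 SD, cut at about 130% in these data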;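 further: 0% = background luminescence of wells with medium and substrate only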
#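 Detection: reporter luminescence signal / Assay system: STAT1-lacking human U3A cells, STAT3 luciferase reporter / Incubation: compound pre-incubation 1 h before IL-6, then 6 h stimulation at 37 °C / Control set: IL-6-only high control / Read-out: % activation relative to IL-6 control / Probe or stimulus: Interleukin-6, 33 ng/mL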
# STAT1 activator: increases IFN-gamma driven STAT1 reporter signal; NIH 3T3 STAT1-luciferase reporter, luminescence; 100% = IFN-gamma alone, no compound; activation (% of control), % at 5.5 µM; hit rate 2.6% among 200,000; AID 932;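 active means activation above the screen-wide mean activation plus 3 SD, cut at about 130% in these data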;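 further: raw ratio to IFN-gamma control signal so 100% means no change and 0% no light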
# STAT3 blocker: reduces IL-6 driven STAT3 reporter signal; AID 862; hit rate 0.89% among 190,000; U3A cells, IL-6 STAT3-luciferase reporter, luminescence; host cell line lacks STAT1; inhibition, % at 5.5 µM;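 active means inhibition above the mean inhibition across all screened compounds plus 3 SD, cut at about 44% in these data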;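 further: 0% = DMSO only wells and 100% = 100 µM nifuroxazide control wells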
# APP 5'UTR act: APP 5'UTR luciferase reporter activation; hit rate 1% among 190,000; activation, % at 2 µM; SH-SY5Y APP 5'UTR luciferase reporter, luminescence; zero percent = DMSO vehicle wells;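 active means activation above a set limit, based on mean plus 3 SD of controls, cut at about 140% in these data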
# NF-kB neuron act: NF-kB expression increase, human neuronal cells. NF-kB reporter expression; active compounds read high. hit rate 1.6% among 190,000. fold change at 12.5 µM; in the data active means fold change above about 3.3
# STAT1 blocker: STAT1 signaling inhibition. hit rate 0.35% among 200,000. NIH 3T3 STAT1-luciferase reporter, IFN-gamma, luminescence. inhibition, % at 5.5 µM;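 active means inhibition above a set limit, the mean inhibition across all tested compounds plus 3 SD, cut at about 34% in these data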;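 further: 0% = IFN-gamma with DMSO and 100% = IFN-gamma with 300 µM nifuroxazide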
# Starred values were filed as active, the others as inactive; . = no result shown. Only some compounds are listed: those with a hit (about 4.9% of all), similar ones and a draw of the others.
SMILES,STAT3 activator,STAT1 activator,STAT3 blocker,APP 5'UTR act,NF-kB neuron act,STAT1 blocker
Clc1ccccc1/C=N/NC1=Nc2cccc3cccc1c23,159*,180*,-67,171*,0.67,-90
N#Cc1nnn(-c2ccc(Cl)cc2)c1N,99,105,4,10,1,-7
O=C(c1ccc2nc(N3CCOCC3)sc2c1)N1CCN(C(=O)c2ccco2)CC1,98,102,11,11,1,-2
Cc1ccc(S(=O)(=O)c2nnn(-c3cccc(F)c3)c2N)cc1,102,92,0,2,1.1,7
COCCNS(=O)(=O)c1ccc(C)c(C)c1C,98,100,11,8,0.7,0
NS(=O)(=O)c1ccc(N/C=C/C(=O)c2ccc(Br)cc2)cc1,104,143*,-3,49,1.4,-48
Cc1nc2c(Cl)cccc2[nH]1,133*,102,-30,.,1.1,-2
CCOc1ccc(N(CC(=O)N/N=C/c2cccnc2)S(C)(=O)=O)cc1,104,98,3,-9,1,2
COc1cc(SC)ccc1C(=O)OCC(=O)NC1CC1,105,109,-5,8,1.4,-9
Cc1noc(N)c1C(=O)Nc1ccc(C(C)(C)C)cc1,99,143*,6,75,4*,-47
Cc1c(C#N)c(O)n(C)c(=O)c1N=Nc1ccc(S(N)(=O)=O)cc1,111,141*,1,-1,1.1,-46
CC(C)NC(=O)CSc1nnc(-c2ccncc2)n1-c1ccccc1,100,103,6,14,1.4,-4
N/C(=N\OC(=O)c1ccc(Cl)c(Cl)c1)c1cccnc1,96,118,5,1,4*,-20
O=C(Cn1nnc2ccccc21)NCc1ccccc1,110,144*,-10,59,2.4,-40
O=C(NC12CC3CC(CC(C3)C1)C2)c1ccc(-c2ccc(Cl)cc2)o1,126,130*,-34,55,0.76,-33
N#CC1=C2Sc3ccccc3N2CCCC1=O,115,116,-11,-2,1.1,-18
N#C/C(=C(\O)Cc1ccccc1)c1nc2ccccc2[nH]1,91,96,14,16,1.1,4
O=C(NCc1ccc(F)cc1)c1cnn2ccccc12,103,132*,1,55,2.4,-35
CN(C)S(=O)(=O)Oc1cccc(C(=O)Nc2ccc([N+](=O)[O-])cc2)c1,70,114,39,67,1.6,-16
Cc1c2c(nc3ccccc13)OCC2,87,98,13,-2,0.83,2
COc1ccc2cc(-c3cc(C(=O)O)c4ccccc4n3)ccc2c1,17,36,95*,84,6.3*,73*
Cc1ccc(NC(=O)CSCC(=O)N2c3ccccc3CCc3ccccc32)cc1,104,99,3,-4,1,1
O=C(Cc1ccccc1)Nc1scc(-c2ccccc2)c1C(=O)N1CCOCC1,104,97,-1,-4,1,4
COc1ccc2[nH]cc(S(=O)(=O)c3ccc(C(C)C)cc3)c(=O)c2c1,101,92,7,23,1.2,9
CS(=O)(=O)c1ccc2nc(NC(=O)C3CCCO3)sc2c1 (stereo not drawn),99,124,4,32,0.98,-29
SMILES,STAT3 activator,STAT1 activator,STAT3 blocker,APP 5'UTR act,NF-kB neuron act,STAT1 blocker
CC(=O)Nc1ccccc1-c1nnc(SCc2ccccc2Cl)[nH]c1=O,107,95,-2,14,1,5
c1ccc(COc2ccc(-c3csnn3)cc2)cc1,115,136*,-7,24,3.2,-40
COc1cc(C2Nc3ccccc3C(=O)N2c2ccc(Cl)cc2)c(Cl)cc1OCC(=O)O (stereo not drawn),115,138*,-12,105,2.9,-43
Cc1cccc(-n2ncc3c(N4CC(C)CC(C)C4)ncnc32)c1 (stereo not drawn),91,133*,20,.,2.3,-37
COc1ccc2cc(C(N)=O)c(=Nc3ccc(C)cc3)oc2c1,98,138*,13,16,1.3,-43
Cc1sc(NC(=O)c2oc3ccccc3c2C)c(C#N)c1C,96,102,6,15,1.4,0
O=C(Nc1cnc2sccn2c1=O)c1ccccc1Cl,86,140*,18,74,2.4,-43
Cc1ccc2c(COC(=O)CNC(=O)c3ccccc3)cc(=O)oc2c1,101,106,-3,19,1.1,-4
COc1ccccc1NCC(=O)n1nc(C)cc1C,93,100,11,7,1.2,-2
COCCCN(C(=S)Nc1c(C)cc(C)cc1C)C(C)c1ccccn1 (stereo not drawn),101,98,4,16,1.1,0
S=C(N/N=C/c1ccccc1)N1CCOCC1,105,112,-4,14,1.2,-13
S=C(Nc1ccc(Oc2ccc(NC(=S)NC3CCCCC3)cc2)cc1)NC1CCCCC1,97,94,2,-18,1.1,7
CC(O)C(O)C(O)C(O)/C=N/NC(=O)c1ccccc1 (stereo not drawn),106,129*,-7,56,1.1,-32
Cc1cc(C=NCCCO)c(C)n1-c1cc(Cl)ccc1Cl,95,92,8,8,1.2,7
COc1ccc([N+](=O)[O-])cc1N(CC(=O)NCC1CCCO1)S(C)(=O)=O (stereo not drawn),107,102,-5,6,1.4,-2
Cc1cc(=O)[nH]c(N/N=C/c2ccc(OC(=O)c3ccco3)cc2)n1,95,106,4,-4,0.99,-7
O=C(NCc1cccnc1)NC1(C(F)(F)F)Oc2ccccc2O1,97,103,6,-15,3.5*,-3
O=C(NC12CC3CC(CC(C3)C1)C2)c1ccc(-c2ccccc2Cl)o1,118,171*,-9,182*,1.2,-79
CC(C)(C)C(=O)NC(=S)Nc1cccc(C(=O)O)c1,123,131*,-19,86,.,-33
O=C(CCc1ccc(O)c(O)c1)NNC(=S)Nc1ccc(Br)cc1Cl,106,105,-5,14,0.94,-7
CCCC(=O)Nc1cnc(NC(=O)c2cccc(F)c2)cc1C,85,116,25,173*,2.7,-17
CC(=O)Nc1ccc2nc(NC(=O)CCc3ccccc3)sc2c1,103,134*,-1,8,1.1,-37
Cc1ccc(-c2csc(-c3ccncc3)n2)cc1,98,144*,5,70,2.6,-47
O=C(CN1C(=O)S/C(=C\c2ccccc2)C1=O)NNC(=O)c1ccccc1O,102,96,-4,-5,1.1,4
CC(OC(=O)c1ccc([N+](=O)[O-])s1)C(=O)Nc1ncc(Cl)cc1Cl (stereo not drawn),111,99,-12,7,1,1
COc1ccc(-n2nc3cc(C)c(N)c(Br)c3n2)cc1,165*,168*,-69,185*,6.3*,-73
Cc1cc(C)c2nc(SCC(=O)N3CC(=O)Nc4ccccc43)c(C#N)cc2c1,93,104,10,-96,3.5*,-5
